The values that follow come from paper PMC11827156 (Malaria Journal, 2025).

Entries after “also recorded” stand apart in the source; their conditions may differ. Where two headings read alike, the source gives them in different places.

For data set [1], the system named is P. falciparum. Particulars: read-out: IC50, antimalarial activity; cited from earlier work.
For data set [2], the system named is P. falciparum 3D7. It is filed as cell-based, Plasmodium falciparum.
Data set [3] relates to Plasmodium falciparum 3D7. The data set is described as follows: Drug effects on erythrocytic cycle phases in synchronized cultures. Format: cell-based. In a few lines: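 Sorbitol-synchronized P. falciparum 3D7 at 1% parasitaemia and 2% haematocrit received test compound (150 nM), chloroquine (150 nM) or 0.1% DMSO at 0, 12 or 24 h post-synchronization. Samples were taken at 12, 24, 36 and 48 h and stained for 30 min in HEPES-buffered Hank's with 1 µM Hoechst and […] thiazole orange. Flow cytometry gated rings, trophozoites and schizonts on DNA/RNA signal. Data are mean ± SD from one triplicate experiment.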

In data set [4] the test system is knockout parasites (PfSR25−). To be noted: cited from earlier work.
The nature of data set [5]: Cytotoxicity of the compounds in HEK293 cells. Format: cell-based, human. To be noted: human, HEK293 cells. In a few lines: (§1)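 HEK293 cells (passages 7–12, grown in DMEM with 10% FBS and penicillin/streptomycin at 37 °C, 5% CO₂) were trypsinized and seeded at 10^4 cells/well. They were exposed to test compound or DMSO vehicle for 72 h. MTT (5 mg/mL reagent) was then added for 3 h, and the formazan was dissolved in DMSO. Absorbance was read at 570 nm and dose–response curves were fitted. Each condition was run in triplicate in 3 independent experiments.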

Data set [6] relates to HEK293 cells. Nature of the data set: Cytotoxicity of the compounds in HEK293 cells. It is filed as cell-based, human. To be noted: MTT, 72 h, 0.0019–2 µM; for CC50: read-out: CC50 nM HEK293. In short, it runs like this:
as §1

Data set [7] addresses P. falciparum PfSR25− (serpentine receptor 25 knockout strain). The data set is described as follows: Comparative IC50 screening, 3D7 versus serpentine receptor 25 knockout strain. Format: cell-based, Plasmodium falciparum. Particulars: 72 h, 0.0019–2 µM, Student's t test. In short, it runs like this: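 Asynchronous 3D7 and PfSR25− cultures (37 °C, 90% N2/5% O2/5% CO2) at 0.3% parasitaemia and 2% haematocrit were exposed for 72 h to eleven final concentrations. Controls were 0.13% DMSO and chloroquine 0.2441–250 nM. Cells were stained with SYBR Green-I (1:10,000) plus MitoTracker Deep Red (50 nM) for 20 min at 37 °C and read by flow cytometry. Survival was taken relative to DMSO, in triplicate over three experiments. IC50 ± SEM came from dose–response curves.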

Data set [8] has as its system P. falciparum gametocytes. To be noted: read-out: IC50 against P. falciparum gametocytes; cited from earlier work.
Data set [9] concerns P. falciparum 3D7. To be noted: cited from earlier work.
The mark [10] stands for this setting: Plasmodium falciparum, 3D7, 72 h, read-out: IC50 (nM) 3D7, Table 1, asynchronous culture, 72 h, 0.0019–2 µM, ± standard error of the mean.
Where [11] appears, read: read-out: IC50 (nM) 3D7, Table 1, asynchronous culture, 72 h, 0.0019–2 µM, ± standard error of the mean.

By IC50 is commonly meant the concentration that inhibits the measured activity by half. Turning to `CCCN(CCC)C1CCc2cccc(O)c2C1` (stereo not drawn) [8-OH-DPAT, 8-hydroxy-N-(di-n-propyl)-aminotetralin], the IC50 in data set [1] is 0.4 µM.
Take `CCN(CC)CCCC(C)Nc1ccnc2cc(Cl)ccc12` (stereo not drawn) [Chloroquine, reference compound]: in data set [2] (setting [10]), the IC50 is 11.3 ± 0.7 nM. In addition, the “ring phase parasites at the 36 h time point” value in data set [3] (150 nM added 12 h after synchronization, % parasitaemia, n = 3) is given as 0.30 ± 0.17%. In addition, in data set [3] (150 nM added 12 h after synchronization, n = 3), the “parasitaemia at the 36 h time point” value is listed as 1.55 ± 0.87%. The “parasites developed into schizonts at the 24 h time point” value in [3] (added at 0 h, control 18%) is “less than 0.5%”. In [4] (exposure for 24 h), the “parasitaemia of knockout parasites (PfSR25−) versus wild-type (3D7)” value is recorded as “significantly reduced parasitaemia compared with that of wild-type parasites (3D7)”.
Broadly, the CC50 is the concentration that lowers cell viability or growth by half. Turning to `CN(CCCNCc1cccc2ccccc12)CCCNCc1cccc2ccccc12.Cl` [TCMDC-137905, Cl.CN(CCCNCc1cccc2ccccc12)CCCNCc1cccc2ccccc12], the IC50 is 91.1 ± 18.4 nM in data set [2] (setting [10]); 91.1 nM in [2] (Plasmodium falciparum, 3D7, read-out: IC50 nM 3D7, Table 2); 0.23 µM in data set [8]. Besides, the CC50 at 72 h in data set [5] was 5.55 µM. Moreover, the “cytotoxic activity in HEK293 cells” value in data set [6] is recorded as “exhibited cytotoxic activity in HEK293 cells”. The “difference of IC50 between 3D7 and PfSR25−” value in [7] is “none of the compounds tested were significantly different between the two strains”.
For `CCOc1cc(CC)ccc1C1CCN(CCCCNC(=O)c2ccc(NC(=O)c3ccc(Cl)cc3)cc2)CC1.Cl` [TCMDC-138317, Cl.CCOc1cc(CC)ccc1C1CCN(CCCCNC(= O)c2ccc(NC(= O)c3ccc(Cl)cc3)cc2)CC1], in data set [2] (read-out: IC50 nM 3D7, Table 2), the IC50 stood at 80.8 nM. In data set [2] (setting [11]), the IC50 was 80.8 ± 25.9 nM. For the same molecule, in [6], the “cytotoxic activity in HEK293 cells” value is “exhibited cytotoxic activity in HEK293 cells; also recorded: toxic to mammalian HEK293 cells” and the CC50 was 16.6 nM.
Take `CC(Cc1ccc(NC(=O)c2ccc(CNCCc3ccccc3)cc2)cc1)NCCc1cccc(Cl)c1.Cl` (stereo not drawn) [TCMDC-139867, Cl.CC(Cc1ccc(NC(= O)c2ccc(CNCCc3ccccc3)cc2)cc1)NCCc1cccc(Cl)c1]: the IC50 in [2] (read-out: IC50 nM 3D7, Table 2) came to 57.4 nM. Also, the IC50 in data set [2] (setting [11]) stood at 57.4 ± 12.2 nM. Besides, in [6], the “cytotoxic activity in HEK293 cells” value is recorded as “exhibited cytotoxic activity in HEK293 cells” and the CC50 came to 1280 nM. Moreover, the “difference of IC50 between 3D7 and PfSR25−” value in [7] was “none of the compounds tested were significantly different between the two strains”.
`CCCCN(CCCC)CC(O)c1cc(Cl)cc2c1-c1ccc(Cl)cc1/C2=C/c1ccc(Cl)cc1` (stereo not drawn) [lumefantrine]: the “susceptibility of PfSR25−” value in [4] is reported as “increased susceptibility”.
As for `Clc1ccc2c(N3CCN(CCCN4CCN(c5ccnc6cc(Cl)ccc56)CC4)CC3)ccnc2c1` [piperaquine], in data set [4], the “susceptibility of PfSR25−” value was “increased susceptibility”.
As to Melatotosil, the “action on melatonin in the cell cycle of P. falciparum 3D7” value in data set [9] is reported as “blocks the action of melatonin in the cell cycle of P. falciparum 3D7”.
